NR2E3 ag-1 – NR2E3 (human) agonism; GST-NR2E3/biotin-RetCOR TR-FRET, 1536-well; inhibition of corepressor binding, % at 4.78 µM; hit rate 0.12% among 320,000; AID 2300;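 active = percent inhibition above the cutoff of mean plus 3 SD of all tested compounds, set per screening campaign, cut at about 20% in these data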;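 note: 0% = DMSO wells and 100% = biotin wells as full block of FRET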
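Material: NR2E3–RetCOR corepressor complex / Incubation: Compound–protein incubation for 5 h at 4 °C / Dosing: compound at 4.8 µM, single dose / Detection: time-resolved FRET / Benchmarks: high control biotin, low control 0.6% DMSO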
697 NFkB inh – inhibitors of the PMA/ionomycin-induced NF-kB reporter in 697 B cells. 697 B-cell NF-kB luciferase reporter, 16 h. inhibition, % at 4 µM. hit rate 0.33% among 330,000. AID 435022; in the data active = inhibition above about 35%
Jurkat NFkB inh – inhibitors of the PMA/ionomycin-induced NF-kB reporter in Jurkat cells | PMA/ionomycin-induced NF-kB luciferase reporter, luminescence | inhibition, % at 4 µM | hit rate 0.53% among 330,000 | AID 435003; in the data active = inhibition above about 50%
NR2E3 ag-2 – activates human NR2E3 receptor; inhibition of corepressor binding, % at 3.98 µM; CHO-S Gal4-NCOR/VP16-NR2E3 two-hybrid, luciferase; Q9Y5X4; hit rate 0.35% among 360,000;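 active = inhibition above the mean of all tested compounds plus 3 SD, cut at about 70% in these data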;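 note: 0% = DMSO with NR2E3 transfected cells and 100% = cells lacking NR2E3 construct; higher means lower luciferase signal from less NR2E3 corepressor binding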
GalR3 antagonist – human GalR3 antagonism. hit rate 0.44% among 360,000. HEK293 GalR3-CNG cAMP membrane potential fluorescence; galR3 body fused to GalR1 C-terminus. inhibition, % at 3 µM. O60755;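 active = inhibition above the screen-wide average plus 3 SD, cut at about 13% in these data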;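 note: forskolin and galanin both at EC90 stimulate the cells; cAMP rise reported by CNG channel membrane potential dye signal; 0% = forskolin plus galanin with DMSO and 100% = forskolin alone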
Target sequence (O60755 1-299 limits assumed): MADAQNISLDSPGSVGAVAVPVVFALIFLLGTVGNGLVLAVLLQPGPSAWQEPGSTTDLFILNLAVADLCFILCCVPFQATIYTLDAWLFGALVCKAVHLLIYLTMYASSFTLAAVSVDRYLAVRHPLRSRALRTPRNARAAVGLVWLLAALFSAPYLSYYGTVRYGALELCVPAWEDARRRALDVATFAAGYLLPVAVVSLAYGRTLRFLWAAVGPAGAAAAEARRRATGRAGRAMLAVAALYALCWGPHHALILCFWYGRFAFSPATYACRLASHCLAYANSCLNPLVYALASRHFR
Gli-Sufu antag – blocks Gli-Sufu signaling in a luciferase reporter. Sufu-KO-LIGHT fibroblasts, Gli luciferase reporter luminescence. inhibition, % at 5 µM. hit rate 0.74% among 340,000. AID 588413;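 active = inhibition above about 55%, limit read from the data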;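 note: 0% = DMSO-treated cells and 100% = wells with medium but no cells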
697 NFkB conf – lowers PMA/ionomycin-induced NF-kB signal in 697 B cells; inhibition, % at 4 µM; shares compounds with 697 NFkB inh; AID 449746; hit rate 35% among 2,000; 697 B-cell NF-kB luciferase, 16 h; in the data active = inhibition mostly above about 28%, no sharp cut-off; inactive = mostly below about 22%
* hit, by the source's call; i = inactive; . = no result shown. Compounds with a hit are over-represented: about 1.8% of the library has one in this group of screens.

SMILES | NR2E3 ag-1 | 697 NFkB inh | Jurkat NFkB inh | NR2E3 ag-2 | GalR3 antagonist | Gli-Sufu antag | 697 NFkB conf
CCOC(=O)c1cnc(SCC(=O)Nc2ccc(NC(C)=O)c(OC)c2)nc1N | 1 | 5 | -7 | 4 | -4 | 2 | .
COCCC1CCCCN1Cc1cn(-c2ccccc2)nc1-c1ccc2c(c1)OCO2 (configuration not stated) | -1 | -18 | 3 | -2 | -1 | 11 | .
CC1CCN(C(=O)CCCOc2cc(=O)n(C)c3ccccc23)CC1 | 2 | 38* | 8 | -28 | -3 | 11 | 38*
O=C(COC(=O)Cc1ccsc1)Nc1ccc(Cl)c(S(=O)(=O)N2CCOCC2)c1 | 0 | -26 | 14 | -7 | -5 | -3 | .
Cc1ccc(C)c(S(=O)(=O)N2CCCCC2CCNC(=O)C(=O)NCc2cccnc2)c1 (configuration not stated) | 1 | 2 | 20 | -4 | -2 | 4 | .
Cc1ccc(Cn2ncc3c(N4CCN(c5ccc(C)cc5)CC4)ncnc32)cc1 | -4 | 1 | 42 | -19 | -4 | 16 | .
Nc1[nH]c(C(=O)c2ccc(Br)cc2)c(-c2ccccn2)c1C(=O)NCCc1c[nH]c2ccccc12 | . | . | . | . | 1 | . | .
CCN(C(=O)CN1C(=O)NC2(CCc3ccccc32)C1=O)C1CCCCC1 (configuration not stated) | 4 | 42* | 8 | 5 | -2 | -2 | 22
CCOC(=O)Cc1csc(NC(=S)NC(=O)c2ccc(Cl)cc2)n1 | -2 | 45* | 9 | -1 | -3 | 9 | 76*
CCCc1[nH][nH]c(=O)c1C(c1cccc(Cl)c1)C(C#N)C#N (configuration not stated) | -3 | -14 | 12 | 0 | -3 | 12 | .
Cc1nc([N+](=O)[O-])c(Sc2nc3ccc([N+](=O)[O-])cc3[nH]2)n1Cc1ccccc1 | 0 | 36* | 5 | -17 | -5 | -1 | 30*
CCCCNc1cccc2c1S(=O)(=O)N[C@@H](CC(C)C)CO2 | . | . | . | . | 1 | . | .
CC(C)c1nc(SCC(=O)Nc2nc3c(s2)CCCC3)c2ccccc2n1 | 3 | -170 | -3 | 29 | -5 | 8 | .
COC(=O)c1c(NC(=O)c2cccc([N+](=O)[O-])c2)sc(C(N)=O)c1C | 5 | 39* | 16 | 11 | -3 | -16 | 50*
CCc1ccc(/C=C2\SC(=S)N(CCC(=O)NC3=NCCS3)C2=O)cc1 | 3 | 71* | 23 | . | -1 | . | 38*
O=c1[nH]c(=O)n([C@H]2C[C@H](O)[C@@H](CO)O2)cc1C(F)(F)F | 2 | 48* | 46 | -7 | -1 | 42 | 58*
NS(=O)(=O)c1ccc(N=Nc2ccc(O)c3ncccc23)cc1 | -1 | -388 | 14 | 7 | 4 | 49 | -255
Cc1c(CCC(=O)N[C@@H](C)C(=O)O)c(=O)oc2cc3oc4c(c3cc12)CCCC4 | 0 | 41* | 12 | -7 | -11 | 11 | 18
O=C(CCC1CCCN(C(=O)C2CCCC2)C1)NCc1ccc(F)c(F)c1 (configuration not stated) | 4 | 10 | -4 | -22 | -3 | 8 | .
O=C(CC1CCCC1)Nc1cc(C(F)(F)F)ccc1-n1cncn1 | 0 | 13 | 11 | 0 | -1 | -1 | .
CCc1cc2c(-c3ccccc3)cc(=O)oc2cc1OC(C)C(=O)NCC1CCC(C(=O)O)CC1 (configuration not stated) | 0 | 41* | -12 | -19 | -7 | 0 | 19
CC(C)(CNC(=O)C1CCCN1C(=O)c1cccs1)N1CCOCC1 (configuration not stated) | 1 | 57* | -1 | 4 | -4 | 0 | -7
CC(C)COc1ccc(-c2nnc(-c3ccco3)o2)cc1 | 0 | -263 | -132 | -182 | -3 | -37 | -139
Oc1ccc(N=Nc2ccc3ccccc3c2)cc1 | 0 | -400 | -122 | -152 | -9 | -90 | -318
Nc1[nH]c(C(=O)c2ccccc2)c(-c2cccc3ccccc23)c1C(=O)c1ccc(Br)cc1 | . | . | . | . | -7 | . | .
CN(c1cccnc1)c1ccc(NC(=O)Cc2c[nH]c3ccccc23)cc1Br | . | . | . | . | 3 | . | .
CCOc1ccccc1CNS(=O)(=O)c1cc(-c2cc(C)no2)ccc1OC | -2 | 9 | 6 | -26 | 0 | -1 | .
COc1ccc(Cc2nnc(SCC(=O)N(C)CC(=O)Nc3ccc(C)cc3)o2)cc1 | -3 | 14 | 5 | -18 | -4 | -8 | .
CCNC(=O)N1CCN(c2ccc(N3CCN(C(=O)NCC)[C@H](C)C3)c(C)c2)[C@@H](C)C1 | . | . | . | . | 1 | . | .

Screening results as filed in PubChem BioAssay.
